Compounds with a hit are over-represented: about 2.4% of the library has one in this group of screens.
697 NFkB inh = inhibitors of PMA/ionomycin-induced NF-kB reporter, 697 cells, primary screen, B-cell NF-kB inhibitor project, cell-based, luminescence, uHTS | 697 B-cell NF-kB luciferase reporter, 16 h | inhibition, % at 4 µM | hit rate 0.33% among 330,000; in the data active = inhibition above about 35%
aDG glyco act = activators of alpha-DG glycosylation, primary screen, uHTS, Pro5-aDG cells, AlphaScreen; alpha-DG glycosylation AlphaScreen (IIH6); 0% Pro5, 100% B10-LARGE cell signal; activation, % at 10 µM; hit rate 0.22% among 360,000; AID 624168, 2012;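 active = activation of at least 8% versus controls, or a plate z-score of at least 8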;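 note: Pro5 are CHO cells carrying HIG-tagged alpha-DG that lacks glycosylation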
Jurkat NFkB inh = inhibitors of induced NF-kB luciferase reporter, primary screen, TCR NF-kB activation inhibitor project, cell-based, luminescence, uHTS. Jurkat, PMA/ionomycin-induced NF-kB luciferase reporter. inhibition, % at 4 µM. hit rate 0.53% among 330,000; in the data active = inhibition above about 50%
NR2E3 ag-1 = NR2E3 agonists in two-hybrid cells, primary screen, cell-based, luminescence, CHO-S, Gal4-NCOR/VP16-NR2E3; luciferase; inhibition of corepressor binding, % at 3.98 µM; hit rate 0.35% among 360,000;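 active = inhibition above the mean of all tested compounds plus 3 SD, cut at about 70% in these data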;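 note: 0% = DMSO with NR2E3 transfected cells and 100% = cells lacking NR2E3 construct; higher means lower luciferase signal from less NR2E3 corepressor binding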
Target sequence (Q9Y5X4 whole entry, looked up, the tested form may be a part): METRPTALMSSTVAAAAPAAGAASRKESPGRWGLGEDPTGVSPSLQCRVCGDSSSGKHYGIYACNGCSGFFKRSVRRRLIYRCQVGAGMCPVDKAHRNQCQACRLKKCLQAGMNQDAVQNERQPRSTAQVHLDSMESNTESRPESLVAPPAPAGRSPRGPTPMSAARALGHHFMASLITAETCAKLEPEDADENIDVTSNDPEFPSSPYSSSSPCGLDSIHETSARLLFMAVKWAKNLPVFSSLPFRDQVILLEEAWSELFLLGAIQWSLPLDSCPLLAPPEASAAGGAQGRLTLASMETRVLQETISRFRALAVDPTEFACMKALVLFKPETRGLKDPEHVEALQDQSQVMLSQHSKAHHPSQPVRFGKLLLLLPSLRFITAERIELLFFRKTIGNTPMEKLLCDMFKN
MPTP inh = mitochondrial permeability transition pore inhibitors, primary screen, biochemical, isolated mouse mitochondria, absorbance; Ca2+ swelling absorbance, 30 min; inhibition, % at 10 µM; hit rate 1.4% among 360,000; AID 602449, 2012;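 active = inhibition of 50% or more, scaled per plate between neutral and stimulator controls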;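 note: 0% = DMSO wells given calcium and 100% = 1 mM EGTA wells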
NR2E3 ag-2 = inhibitors of NR2E3-RetCOR corepressor binding, primary screen, NR2E3 agonist project, biochemical, TR-FRET, GST-NR2E3, biotin-RetCOR | 1536-well | inhibition of corepressor binding, % at 4.78 µM | hit rate 0.12% among 320,000;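 active = percent inhibition above the cutoff of mean plus 3 SD of all tested compounds, set per screening campaign, cut at about 20% in these data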;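 note: 0% = DMSO wells and 100% = biotin wells as full block of FRET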
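System: GST-tagged NR2E3 plus biotinylated RetCOR corepressor; Buffer or medium: pH 7.5 Tris-based buffer; Probe or stimulus: RetCOR corepressor, biotinylated, 7 nM; Doses: compound at 4.8 µM, single dose; Schedule: 5 h incubation at 4 °C; Technique: time-resolved FRET; Evaluation: percent inhibition of TR-FRET ratio; Replication: one well per compound, singlicate testing.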
NR2E3 ag confirm = NR2E3 agonist confirmation in cells, cell-based, luminescence, CHO-S two-hybrid; inhibition, % at 3.98 µM; shares compounds with NR2E3 ag-1; hit rate 51% among 2,300; AID 624378, 2012; CHO-S mammalian two-hybrid NR2E3-NCOR, luciferase luminescence;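 active = average inhibition above a cutoff equal to the mean inhibition of all tested compounds plus one SD, cut at about 70% in these data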;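 note: 0% = DMSO in NR2E3 cells and 100% = DMSO in cells lacking NR2E3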
VP16 counter = GAL4-VP16 reporter modulators, confirmation, counter-screen for NR2E3 agonist project, cell-based, luminescence, CHO-S, high throughput; shares compounds with NR2E3 ag-1; CHO-S GAL4-VP16 luciferase reporter; hit rate 29% among 2,300; inhibition, % at 3.98 µM;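 active = mean inhibition above a cutoff equal to the average over all tested compounds plus one standard deviation, cut at about 70% in these data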;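 note: luciferase from a UAS reporter driven by GAL4-VP16 transactivation; 0% = DMSO with VP16-transfected cells and 100% = DMSO with cells lacking VP16; higher means less reporter light so more repression of VP16 activity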
MPTP counter = fluorescence retest of MPTP screen hits in isolated mitochondria, single concentration | hit rate 78% among 5,000 | inhibition, % at 10 µM | shares compounds with MPTP inh | membrane potential, Rhodamine 123 fluorescence; in the data active = inhibition above about 22%;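 note: 0% = DMSO vehicle and 100% = positive control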
An asterisk follows results filed as active.

CC1(C(=O)NS(=O)(=O)c2ccc3ccccc3c2)CCN1C(=O)Cc1ccc(-c2ccccc2)cc1 (stereo unspecified) was read as aDG glyco act 0, NR2E3 ag-1 48, MPTP inh 2, NR2E3 ag confirm 11 and VP16 counter 6.
Cc1cccc(C(=O)Nc2ccccc2C(=O)NCc2ccco2)c1 was read as 697 NFkB inh -10, aDG glyco act 0, Jurkat NFkB inh 6, NR2E3 ag-1 -21, MPTP inh 0 and NR2E3 ag-2 -2.
`COc1ccc(CNC(=S)N/N=C(\C)c2ccc(OC)cc2)cc1` gave 697 NFkB inh -4, aDG glyco act 0, Jurkat NFkB inh -1, NR2E3 ag-1 51, MPTP inh 4, NR2E3 ag-2 1, NR2E3 ag confirm -14 and VP16 counter -12.
`CC(C)(C)NCC(=Cc1ccccc1)C(=O)c1ccccc1` gave aDG glyco act 0, NR2E3 ag-1 87*, MPTP inh 1, NR2E3 ag confirm 83* and VP16 counter 30.
CCCCCCCCCCCCN1[C@@H](CC(=O)O)c2cc(C(F)(F)F)ccc2S1(=O)=O was read as 697 NFkB inh -3, aDG glyco act 0, Jurkat NFkB inh -8, NR2E3 ag-1 53, MPTP inh 14, NR2E3 ag-2 -3, NR2E3 ag confirm 98* and VP16 counter 30.
COc1ccc(C(O)c2nc(-c3ccncc3)cs2)cc1 (stereo unspecified) was read as aDG glyco act 3, NR2E3 ag-1 63, MPTP inh 57*, NR2E3 ag confirm 68, VP16 counter 66 and MPTP counter 66*.
S=C(NCc1ccc(Cl)cc1)Nc1ccncc1 was read as 697 NFkB inh -42, aDG glyco act 3, Jurkat NFkB inh 31, NR2E3 ag-1 100*, MPTP inh 98*, NR2E3 ag-2 1, NR2E3 ag confirm 84*, VP16 counter 81* and MPTP counter 103*.
CC1C/C(=N\NC(=S)NCc2ccccc2)CC(C)(C)C1 (stereo unspecified) was read as 697 NFkB inh -16, aDG glyco act 1, Jurkat NFkB inh 9, NR2E3 ag-1 49, MPTP inh 0, NR2E3 ag-2 0, NR2E3 ag confirm -31 and VP16 counter -3.
O=C1C2C3C=CC(C3)C2C(=O)N1c1ccc(Cc2ccncc2)cc1 (stereo unspecified) was read as 697 NFkB inh -45, aDG glyco act 1, Jurkat NFkB inh 5, NR2E3 ag-1 52, MPTP inh 1, NR2E3 ag-2 3, NR2E3 ag confirm 12 and VP16 counter 34.
Screening CNC(=S)N/N=C/c1cc(Br)cc(Br)c1O returned 697 NFkB inh -8, aDG glyco act 0, Jurkat NFkB inh -11, NR2E3 ag-1 89*, MPTP inh 88*, NR2E3 ag-2 4, NR2E3 ag confirm -16, VP16 counter -24 and MPTP counter 60*.
`Cc1c(CN(C)C(=O)c2sc3cc(Cl)ccc3c2Cl)cnn1C` gave 697 NFkB inh -1, aDG glyco act 4, Jurkat NFkB inh 7, NR2E3 ag-1 48, MPTP inh 84*, NR2E3 ag-2 0, NR2E3 ag confirm 72*, VP16 counter 66 and MPTP counter 80*.
For COc1ccc(/C=C2\SC(=N)N(c3nccs3)C2=O)cc1OC the results were 697 NFkB inh -2, aDG glyco act 1, Jurkat NFkB inh -9, NR2E3 ag-1 74*, MPTP inh 1, NR2E3 ag-2 2, NR2E3 ag confirm 24 and VP16 counter 25.
For CC(C)c1ccc(NC(=O)C(c2ccccc2)N(Cc2ccco2)C(=O)CC2NC(=O)NC2=O)cc1 (stereo unspecified) the results were 697 NFkB inh 29, aDG glyco act 0, Jurkat NFkB inh -12, NR2E3 ag-1 -3, MPTP inh 0 and NR2E3 ag-2 -1.
For CCOC(=O)C(NC(=O)c1cccc(Cl)c1)(Nc1nnc(C)s1)C(F)(F)F (stereo unspecified) the results were 697 NFkB inh -3, aDG glyco act 0, Jurkat NFkB inh 1, NR2E3 ag-1 -43, MPTP inh -1 and NR2E3 ag-2 1.
Screening Cc1cc(-n2c(C)cc(C(=O)CSc3[nH]c(=O)cc(C(F)(F)F)c3C#N)c2C)no1 returned 697 NFkB inh 18, aDG glyco act 0, Jurkat NFkB inh 2, NR2E3 ag-1 98*, MPTP inh 57*, NR2E3 ag-2 4, NR2E3 ag confirm 99*, VP16 counter 89* and MPTP counter 72*.
Screening O=C(CCC(=O)N1CCOc2ccccc21)N1CCN(c2ccccc2)CC1 returned 697 NFkB inh 8, aDG glyco act 0, Jurkat NFkB inh -1, NR2E3 ag-1 8, MPTP inh 0 and NR2E3 ag-2 -2.
Screening O=C(C(=O)c1ccc(O)cc1)c1ccccc1 returned 697 NFkB inh 5, aDG glyco act 0, Jurkat NFkB inh 4, NR2E3 ag-1 -37, MPTP inh 1 and NR2E3 ag-2 2.
For COc1ccc(Cl)cc1NC(=S)NNC(=O)C1(C)CC1(Cl)Cl (stereo unspecified) the results were 697 NFkB inh 11, aDG glyco act 0, Jurkat NFkB inh 7, NR2E3 ag-1 49, MPTP inh 18, NR2E3 ag-2 1, NR2E3 ag confirm -15 and VP16 counter -8.

Screens (PubChem)
